SENP1 FRET inh: inhibitors of human SENP1 SUMO protease catalytic domain; 360,000 compounds, 0.21% hits; Q9P0U3; inhibition, % at 10 µM; AID 624204; recombinant SENP1 catalytic domain, CyPet-SUMO1-YPet FRET cleavage;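 active = inhibition at least 30% at 10 µM, raw YFP signal under a set limit, fluorescence ratio 0.5 to 1.5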;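 also: 0% = enzyme with DMSO and 100% = no enzyme wells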
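Assay system – human recombinant His6-tagged SENP1 catalytic domain enzyme · Input – SENP1 enzyme, 20 pM final · Buffer or medium – Tris pH 8 buffer plus EDTA, NaCl, BME, BSA, NP40, catalase · Schedule – 50 min reaction at room temperature · Technique – FRET read of cyan and yellow fluorescence · Control set – no-enzyme wells low, DMSO-plus-enzyme wells high control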
SENP6 inh: inhibitors of human SENP6 protease | Recombinant SENP6 catalytic domain, aminoluciferin luminescence | inhibition, % at 10 µM | 330,000 compounds, 1.8% hits | AID 2599;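 active = inhibition above about 50% at the single tested dose, limit read from the data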;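 also: plate controls were DMSO wells with enzyme for no effect and DMSO wells lacking enzyme for full effect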
Target sequence (Q9GZR1 628-1112 limits assumed): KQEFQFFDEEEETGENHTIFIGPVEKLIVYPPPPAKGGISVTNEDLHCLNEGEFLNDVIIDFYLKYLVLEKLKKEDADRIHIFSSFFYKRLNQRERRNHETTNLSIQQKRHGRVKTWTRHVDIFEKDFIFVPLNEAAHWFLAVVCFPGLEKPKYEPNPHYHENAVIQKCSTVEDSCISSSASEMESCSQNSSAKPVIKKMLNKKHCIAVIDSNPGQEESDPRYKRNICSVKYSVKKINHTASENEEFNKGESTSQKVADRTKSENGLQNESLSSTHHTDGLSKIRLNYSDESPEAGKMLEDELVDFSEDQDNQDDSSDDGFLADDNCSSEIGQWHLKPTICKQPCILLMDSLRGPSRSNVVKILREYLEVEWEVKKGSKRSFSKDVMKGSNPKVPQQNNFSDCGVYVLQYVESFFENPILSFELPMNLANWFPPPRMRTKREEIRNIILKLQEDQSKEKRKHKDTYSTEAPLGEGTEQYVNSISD
SENP8 block-1: SENP8 protease inhibition; Q96LD8; purified SENP8, Z-RLRGG-aminoluciferin cleavage, luminescence; inhibition, % at 10 µM; 330,000 compounds, 1.2% hits; in the data active = inhibition above about 50%
SENP8 block-2: blocks human SENP8 cleavage of Nedd8 substrate; recombinant SENP8, Nedd8 substrate fluorescence; Q96LD8; 360,000 compounds, 0.64% hits; inhibition, % at 20 µM; in the data active = inhibition mostly above about 40%, no sharp cut-off; inactive = mostly below about 27%
SENP7 block: inhibitors of human SENP7 protease; 330,000 compounds, 1.5% hits; inhibition, % at 5 µM; recombinant SENP7, Z-RLRGG-aminoluciferin luminescence, 40 min; AID 434973;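 active = inhibition above about 50% at the single test dose, limit read from the data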;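 also: plate controls were DMSO with enzyme for no effect and no enzyme buffer wells for full effect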
SENP8 confirm: human SENP8 inhibition, confirmed | 6,200 compounds, 40% hits | Recombinant SENP8, Z-RLRGG-aminoluciferin luminescence, 60 min | shares compounds with SENP7 block | inhibition, % at 12.5 µM;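 active = mean inhibition across replicates above about 50%, limit read from the data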
SENP6 conf: human SENP6 inhibition, confirmed; shares compounds with SENP7 block; inhibition, % at 12.5 µM; 6,200 compounds, 58% hits; recombinant SENP6, Z-RLRGG-aminoluciferin luminescence
SENP7 confirm: human SENP7 inhibition, confirmed; shares compounds with SENP7 block; recombinant SENP7, Z-RLRGG-aminoluciferin luminescence, 40 min; inhibition, % at 12.5 µM; 6,200 compounds, 69% hits; AID 488917
Casp3 SENP sel: caspase-3 inhibition (SENP selectivity assay). purified caspase-3, Z-DEVD-aminoluciferin luminescence, 60 min. 6,200 compounds, 60% hits. AID 488918. inhibition, % at 12.5 µM. shares compounds with SENP7 block;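 active = mean inhibition above about 50%, limit read from the data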;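 also: plate controls were enzyme with DMSO for no effect and wells without caspase-3 for full effect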
Luc interf: counter-screen for SENP inhibitors: luminescence interference; 6,200 compounds, 39% hits; inhibition, % at 12.5 µM; AID 488919; shares compounds with SENP7 block; Pre-incubated SENP8/Z-RLRGG-aminoluciferin, luciferase luminescence interference;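 active = mean inhibition above about 50% when retested at one dose, limit read from the data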;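 also: plate controls were DMSO wells with completed reaction for no effect and substrate without enzyme for full effect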
The depositor's hits bear a star. Sampled rows, rich in hits. Any-hit rate of the full collection: about 2.5%.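 The calls were made as follows, unless noted: active = mean inhibition above about 50% in the one-dose retest (limit read from the data); inactive = the rest.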

Results for CCCCN(C(=O)c1c(-c2ccccc2)noc1C)c1c(N)n(CCC)c(=O)[nH]c1=O ?
SENP1 FRET inh: -1; SENP6 inh: -2; SENP8 block-1: -7; SENP8 block-2: 4; SENP7 block: 6

Results for Clc1nnc(N/N=C/c2ccccc2)c2ccccc12 ?
SENP1 FRET inh: 2; SENP6 inh: 94*; SENP8 block-1: 74*; SENP8 block-2: 9; SENP7 block: 90*; SENP8 confirm: 16; SENP6 conf: 39; SENP7 confirm: 65*; Casp3 SENP sel: 36; Luc interf: 21

What do the screens show for `Cc1ccc2nc(-c3ccc4c(c3)OCCO4)cn2c1`?
SENP1 FRET inh: 3; SENP6 inh: 89*; SENP8 block-1: 87*; SENP8 block-2: -426; SENP7 block: 94*; SENP8 confirm: 93*; SENP6 conf: 93*; SENP7 confirm: 101*; Casp3 SENP sel: 94*; Luc interf: 93*

How did COc1ccc(N2C(=O)CC(N3CCN(S(=O)(=O)c4cc(C)ccc4C)CC3)C2=O)cc1 (centres undefined) do in these assays?
SENP1 FRET inh: -2; SENP6 inh: -5; SENP8 block-1: -2; SENP8 block-2: 20; SENP7 block: 4

How did Cc1cccc2cc(/C=N/Nc3ccc(C(=O)O)cc3)c(Cl)nc12 do in these assays?
SENP1 FRET inh: -36; SENP6 inh: 83*; SENP8 block-1: 77*; SENP8 block-2: -32; SENP7 block: 5; SENP8 confirm: 88*; SENP6 conf: 90*; SENP7 confirm: 89*; Casp3 SENP sel: 72*; Luc interf: 21

What do the screens show for `COc1ccccc1Cc1c(-c2ccc(F)cc2)nc2cc(C)c(Br)c(C)n12`?
SENP1 FRET inh: -19; SENP8 block-2: -1

What do the screens show for `N#CCSc1ccc(-c2nc3ccccc3[nH]2)cn1`?
SENP1 FRET inh: -1; SENP6 inh: 7; SENP8 block-1: 48; SENP8 block-2: -238; SENP7 block: 68*; SENP8 confirm: 71*; SENP6 conf: 68*; SENP7 confirm: 89*; Casp3 SENP sel: 82*; Luc interf: 74*

What do the screens show for `Cc1cc(C(=O)COC(=O)C2=NNC(=O)CC2)c(C)n1-c1ccccc1`?
SENP1 FRET inh: 0; SENP6 inh: 1; SENP8 block-1: -4; SENP8 block-2: 18; SENP7 block: 7

Results for COc1ccc(CCNC(=O)CCn2c(SCC(=O)N3CCCC3)nc3ccccc3c2=O)cc1OC ?
SENP1 FRET inh: 1; SENP6 inh: 70*; SENP8 block-1: -1; SENP8 block-2: 11; SENP7 block: 2; SENP8 confirm: 12; SENP6 conf: 4; SENP7 confirm: 0; Casp3 SENP sel: -3; Luc interf: -2

Results for CCN(CC(=O)NCc1cccs1)C(=O)/C=C/c1cccc(Cl)c1Cl ?
SENP1 FRET inh: 2; SENP6 inh: -7; SENP8 block-1: -1; SENP8 block-2: 4; SENP7 block: 0

Results for Cc1cccc(NC(=S)c2nc3ccccc3s2)c1 ?
SENP1 FRET inh: 2; SENP6 inh: 65*; SENP8 block-1: 84*; SENP8 block-2: 26; SENP7 block: 90*; SENP8 confirm: 62*; SENP6 conf: 83*; SENP7 confirm: 90*; Casp3 SENP sel: 74*; Luc interf: 26

What do the screens show for `CCOc1cc(OCC)cc(C(=O)N2CCC[C@H]2C(=O)N2CCC[C@H]2C(=O)NCc2ccccn2)c1`?
SENP1 FRET inh: -2; SENP8 block-2: 18

Results for Nc1ccc(/C=C/c2ccc3ncccc3c2)cc1 ?
SENP1 FRET inh: -22; SENP6 inh: 60*; SENP8 block-1: 52*; SENP8 block-2: -273; SENP7 block: 74*; SENP8 confirm: 46; SENP6 conf: 57*; SENP7 confirm: 80*; Casp3 SENP sel: 49; Luc interf: 11

What do the screens show for `CC1(C)CC(=O)C/C(=N/Nc2nc3ccccc3s2)C1`?
SENP1 FRET inh: -16; SENP6 inh: -7; SENP8 block-1: 4; SENP8 block-2: -250; SENP7 block: 6

Results for COc1ccc(C(=O)CNc2ccccc2Br)cc1 ?
SENP1 FRET inh: 0; SENP6 inh: 58*; SENP8 block-1: 47; SENP8 block-2: 21; SENP7 block: 9; SENP8 confirm: 19; SENP6 conf: 64*; SENP7 confirm: 61*; Casp3 SENP sel: 36; Luc interf: 6

What do the screens show for `COc1ccc(NC(=O)[C@H](C)NS(=O)(=O)c2ccc(NC(C)=O)cc2)cc1Cl`?
SENP1 FRET inh: -2; SENP8 block-2: 17

How did O=C(Nc1nnc(C(F)(F)F)s1)C1COc2ccccc2O1 (centres undefined) do in these assays?
SENP1 FRET inh: 3; SENP6 inh: 83*; SENP8 block-1: 67*; SENP8 block-2: 15; SENP7 block: 64*; SENP8 confirm: 81*; SENP6 conf: 80*; SENP7 confirm: 95*; Casp3 SENP sel: 91*; Luc interf: 85*

Results for Cc1ccsc1/C=N/n1cnnc1 ?
SENP1 FRET inh: 0; SENP6 inh: -36; SENP8 block-1: -8; SENP8 block-2: 11; SENP7 block: -3

Results for COc1ccccc1NC(=O)COC(=O)/C=C/c1ccc2c(c1)OCO2 ?
SENP1 FRET inh: 1; SENP6 inh: 8; SENP8 block-1: -2; SENP8 block-2: -312; SENP7 block: -4

Results for Fc1cccc(/C=N/Nc2ccc3ccccc3n2)c1 ?
SENP1 FRET inh: 0; SENP6 inh: 95*; SENP8 block-1: 91*; SENP8 block-2: -107; SENP7 block: 95*; SENP8 confirm: 94*; SENP6 conf: 94*; SENP7 confirm: 100*; Casp3 SENP sel: 82*; Luc interf: 40

What do the screens show for `O=C1C=C(Nc2ccccc2)C(=O)c2ccccc21`?
SENP1 FRET inh: 4; SENP6 inh: 90*; SENP8 block-1: 80*; SENP8 block-2: 25; SENP7 block: 82*; SENP8 confirm: 26; SENP6 conf: 29; SENP7 confirm: 47; Casp3 SENP sel: 47; Luc interf: 14
